Compounds with a hit are over-represented: about 3.8% of the library has one in this group of screens.
KCNK3 block: human KCNK3 channel inhibition, primary screen. O14649. CHO-KCNK3 thallium flux, FluxOR fluorescence; stronger effect = lower value. B-score at 10 µM. 340,000 compounds, 0.84% hits. AID 602410;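 active = B-score under library mean minus 4 SD, starting fluorescence ratio at most library mean plus 5 SD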;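 note: more negative B-score means stronger inhibition of thallium flux through KCNK3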
Kir21 inh: blocks the mouse Kir2.1 inward-rectifier potassium channel | B-score at 10 µM | 310,000 compounds, 0.85% hits | AID 1672 | P35561 | HEK293-Kir2.1, FluxOR thallium flux fluorescence; stronger effect = lower value;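 active = fluorescence ratio B-score at or below minus 3 SD of library scores, with starting-brightness B-score within 2 SD, cut at about -4.2 in these data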;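 note: channel flux triggered by added potassium and thallium sulfate stimulus; B-score of peak minus minimum fluorescence over baseline after thallium stimulus; more negative B-score means stronger Kir2.1 block with less thallium influx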
hERG rescue: compounds protecting human hERG from proarrhythmic drug block | CHO-hERG, FluxOR thallium flux, dofetilide IC70 present | activation (rescue from dofetilide block), less the hit threshold, % at 10 µM | 310,000 compounds, 0.51% hits | AID 1511;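 active = activation above the mean of controls blocked by dofetilide plus 5 SD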;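 note: thallium influx through hERG after potassium depolarization seen as dye fluorescence rise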
KCNQ1 inh: blocks the human KCNQ1 potassium channel | P51787 | CHO-K1 KCNQ1, FluxOR thallium flux fluorescence; stronger effect = higher value | B-score at 10 µM | 310,000 compounds, 1.3% hits | AID 2642;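 active = compounds whose thallium flux B-score, printed positive for inhibition, exceeds three library SD while starting fluorescence stays within three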;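 note: channel opened by potassium depolarization with thallium stimulus after 20 min compound exposure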
KCNQ1 pot: potentiators or activators of human KCNQ1 potassium channel; P51787; CHO-K1 KCNQ1, thallium flux FluxOR fluorescence; stronger effect = higher value; B-score at 10 µM; 310,000 compounds, 0.35% hits; AID 2648;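 active = fluorescence ratio B-score, a plate-corrected score, at least three library SD, with initial intensity B-score within 5 SD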
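Schedule – 37 °C overnight plating, 90-min dark dye load, 20-min compound pretreatment · System – stable KCNQ1 CHO-K1 line · Probe or stimulus – thallium- and potassium-containing depolarizing buffer · Measured by – kinetic FluxOR fluorescence, 10 s baseline plus 110 s post-stimulus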
KCNK9 block: blocks the human KCNK9 two-pore domain potassium channel | Q9NPC2 | HEK293 KCNK9, FluxOR thallium flux fluorescence; stronger effect = lower value | B-score at 10 µM | 310,000 compounds, 1.2% hits | AID 488922;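 active = ratio B-score over 3 SD below the library mean, with starting fluorescence within 5 SD of its mean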;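 note: negative B-score means less thallium flux so channel inhibition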
KCNK9 inh conf: confirmation of human KCNK9 potassium channel inhibitors | shares compounds with KCNK9 block | HEK293 KCNK9 cells, FluxOR thallium flux fluorescence | inhibition, % at 10 µM | 4,900 compounds, 43% hits;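 active = thallium signal inhibited by more than 5 SD of the compound-free buffer control wells, on both duplicate plates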;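 note: 0% = assay buffer control wells without compound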
Kir2-1 spec: selectivity of KCNK9 modulators against mouse Kir2.1. shares compounds with KCNK9 block. Kir2.1 cells, FluxOR thallium flux fluorescence. inhibition, % at 10 µM. 4,900 compounds, 4% hits. AID 492993;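 active = thallium signal drop more than 5 SD beyond the mean of the no-compound control wells, seen in both duplicate plates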;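 note: signal is fluorescence rise after thallium addition divided by baseline fluorescence; plate controls were assay buffer only for no effect and full block by chlorpromazine control for full effect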
HEK293 Tl ctr: second check of KCNK9 modulator effects in non-induced HEK293 cells | shares compounds with KCNK9 block | FluxOR thallium flux | 4,900 compounds, 40% hits | inhibition, % at 10 µM | AID 492997;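 active = thallium signal drop beyond 5 SD of the untreated control mean, on both duplicate plates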;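 note: plate controls were buffer only IC0 wells for no effect and SID17386958 at its maximal inhibitory level for full effect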
Starred values were filed as active, the others as inactive.

For CC(c1ccccc1)N(CC(=O)NC1CCCCC1)S(=O)(=O)c1cccc(C(F)(F)F)c1 (stereo not drawn) the results were KCNK3 block inactive, Kir21 inh 0.48, hERG rescue -9, KCNQ1 inh inactive, KCNQ1 pot inactive, KCNK9 block -8.2*, KCNK9 inh conf 49%*, Kir2-1 spec inactive and HEK293 Tl ctr 47%*.
`CC(C)(C)NC(=O)CN(Cc1cccs1)C(=O)CN1C(=O)C(=O)c2ccccc21` gave KCNK3 block inactive, Kir21 inh 0.22, hERG rescue -9, KCNQ1 inh inactive, KCNQ1 pot inactive and KCNK9 block inactive.
Screening COCCn1c(SCc2ccc(F)cc2)nc2ccccc2c1=O returned KCNK3 block inactive, Kir21 inh -0.08, hERG rescue -8, KCNQ1 inh inactive, KCNQ1 pot inactive, KCNK9 block -15*, KCNK9 inh conf 68%*, Kir2-1 spec inactive and HEK293 Tl ctr 38%*.
NC(N)=Nc1nc(-c2ccccc2)c2ccccc2n1 was read as KCNK3 block inactive, Kir21 inh -3.4, hERG rescue -21, KCNQ1 inh inactive, KCNQ1 pot inactive, KCNK9 block -9.6*, KCNK9 inh conf 27%*, Kir2-1 spec inactive and HEK293 Tl ctr inactive.
Screening CC(NC(=O)Nc1ccc(F)cc1)C(c1cccs1)N1CCCC1 (stereo not drawn) returned KCNK3 block inactive, Kir21 inh -0.01, hERG rescue -9, KCNQ1 inh inactive, KCNQ1 pot inactive and KCNK9 block inactive.
Cc1cccc(NC(=O)CC(=O)Nc2cccc(C)c2)c1 was read as KCNK3 block inactive, Kir21 inh -0.08, hERG rescue -5, KCNQ1 inh inactive, KCNQ1 pot inactive and KCNK9 block inactive.
`Fc1cccc(Cl)c1CSc1nnc(CNc2ccccc2)o1` gave KCNK3 block inactive, Kir21 inh -3.8, hERG rescue -6, KCNQ1 inh inactive, KCNQ1 pot inactive and KCNK9 block inactive.
`O=C(OCc1ccccc1)c1cccc(-c2nnc(-c3ccccc3)o2)c1` gave KCNK3 block inactive, Kir21 inh -0.52, hERG rescue -34, KCNQ1 inh inactive, KCNQ1 pot inactive and KCNK9 block inactive.
O=C(Nc1ccccc1-c1nnc(SCc2ccccc2Cl)o1)c1ccccc1 was read as KCNK3 block inactive, Kir21 inh 0.77, hERG rescue -8, KCNQ1 inh inactive, KCNQ1 pot inactive, KCNK9 block inactive, KCNK9 inh conf inactive, Kir2-1 spec inactive and HEK293 Tl ctr inactive.
CC1(c2nnc(-c3cccc(Cl)c3)o2)CC(c2ccc(Br)cc2)=NO1 (stereo not drawn) was read as KCNK3 block inactive, Kir21 inh -0.79, hERG rescue -7, KCNQ1 inh inactive, KCNQ1 pot inactive and KCNK9 block inactive.
For COC(=O)/C=C/c1ccccc1S(=O)(=O)N(Cc1ccccc1)Cc1ccco1 the results were KCNK3 block inactive, Kir21 inh -0.94, hERG rescue -9, KCNQ1 inh inactive, KCNQ1 pot inactive, KCNK9 block -8.5*, KCNK9 inh conf 30%*, Kir2-1 spec inactive and HEK293 Tl ctr 38%*.
Cc1c(Cl)cccc1NC(=O)COC(=O)c1c2c(nc3ccccc13)CCN(Cc1ccccc1)C2 was read as KCNK3 block inactive, Kir21 inh 2.1, hERG rescue -9, KCNQ1 inh inactive, KCNQ1 pot inactive, KCNK9 block -12*, KCNK9 inh conf 60%*, Kir2-1 spec inactive and HEK293 Tl ctr 32%*.

Bioassay records (PubChem BioAssay)
